Source: PubChem (several laboratories)
EBV gp42 inh: Epstein-Barr virus gp42 inhibitors, primary screen, biochemical, uHTS, fluorescence polarization; Glycoprotein 42 (Epstein-Barr virus (strain AG876)), Q1HVG2; Fluorescence polarization binding assay, mP read-out; inhibition, % (tested at 21.74 µM); 220,000 compounds, 0.42% hits; AID 1085, 2008; in the data active = inhibition above about 50%
Target sequence (Q1HVG2 whole entry, looked up): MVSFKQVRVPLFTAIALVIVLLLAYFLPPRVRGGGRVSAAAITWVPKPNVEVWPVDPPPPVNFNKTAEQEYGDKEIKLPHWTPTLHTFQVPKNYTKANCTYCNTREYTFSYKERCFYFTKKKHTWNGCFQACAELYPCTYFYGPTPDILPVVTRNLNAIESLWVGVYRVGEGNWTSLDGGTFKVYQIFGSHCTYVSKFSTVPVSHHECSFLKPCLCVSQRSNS
TbMetRS inhib: T. brucei MetRS inhibitors, primary screen, biochemical, luminescence; 360,000 compounds, 0.4% hits; inhibition, % at 11.9 µM; methionyl-tRNA synthetase (Trypanosoma brucei brucei); purified T. brucei MetRS, ATP depletion, Kinase-Glo luminescence; AID 624268, 2012;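 active = inhibition above a per-plate cutoff of the control wells' mean inhibition plus 3 SD, cut at about 5.5% in these data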
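System: purified T. brucei MetRS enzyme / Detection: Kinase-Glo luciferase luminescence reporting remaining unconsumed ATP / Medium: HEPES buffer with MgCl2, KCl, DTT, spermine, BSA, pyrophosphatase / Replication: singlicate, one well per compound / Evaluation: percent inhibition relative to median high and low control wells / Schedule: 2 h aminoacylation at 25 °C after 15 min preincubation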
WT yeast gro inh: growth inhibition of WT strain, primary screen, mitochondrial fusion inhibitor project, WT and mutant strains, chemical genetic | mitochondrial fusion phenotypic screen | inhibition, % at 10 µM | 190,000 compounds, 2.1% hits; in the data active = inhibition above about 58%; tested in S. cerevisiae
CHOP inh: inhibitors of CHOP promoter induction, primary screen, cell-based, unfolded protein response, luciferase reporter; CHO-K1 CHOP-promoter luciferase, tunicamycin-induced, 15-18 h; inhibition, % at 10 µM; 220,000 compounds, 3.8% hits; AID 2732, 2010;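 active = compounds that reduced the stress-induced luciferase reporter signal by more than about 70% of percent inhibition, limit read from the data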
MPTP block: mitochondrial permeability transition pore inhibitors, primary screen, biochemical, isolated mouse mitochondria, absorbance | inhibition, % at 10 µM | Ca2+ swelling absorbance, 30 min | 360,000 compounds, 1.4% hits;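 active = inhibition of 50% or more, scaled per plate between neutral and stimulator controls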
NR3A LBD binder: binders of NR3A ligand-binding domain, primary screen, biophysical, differential scanning fluorimetry, uHTS. NR3A LBD differential scanning fluorimetry, Tm shift; 0% = protein alone, 100% = glycine-bound protein. Tm shift relative to glycine control, % at 25 µM. 340,000 compounds, 2.5% hits;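 active = melting temperature shift of at least 10% of the positive control shift, at one fixed dose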
A number is an active result; i = inactive; nt = no result given. Compounds with a hit are over-represented: about 6.4% of the library has one in this group of screens.

SMILES	EBV gp42 inh	TbMetRS inhib	WT yeast gro inh	CHOP inh	MPTP block	NR3A LBD binder
Cc1ccc(NC(=O)COC(=O)c2csc3c2CCC(C)C3)cc1S(=O)(=O)N1CCCCC1 (stereo not drawn)	i	i	i	i	i	i
O=C1CC(c2ccccc2)CC(O)=C1C=Nc1ccccc1Cl (stereo not drawn)	i	i	i	i	i	i
O=C(Nc1ccccc1)Nc1cccc2cccnc12	i	i	i	i	i	13.4
O=C(COc1cccnc1[N+](=O)[O-])N1CCN(S(=O)(=O)c2ccc3ccccc3c2)CC1	i	i	i	i	i	14
Cc1cc(C)cc(NC(=O)C2CCCN2/C=C/C(=O)C(F)(F)F)c1 (stereo not drawn)	i	i	i	i	i	13
CCc1cc2c(CN3CCN(Cc4ccccc4)CC3)cc(=O)oc2cc1O	nt	i	nt	nt	i	i
O=c1c(Cl)c(N/N=C/c2ccc(Br)cc2)cnn1-c1ccccc1	i	i	i	i	i	13.2
CC(Cc1ccc(O)c(O)c1)C(C)Cc1ccc(O)c(O)c1 (stereo not drawn)	nt	nt	nt	nt	nt	24.4
COc1ccc(OCCCN2CCCCCC2)cc1	i	i	i	i	i	i
CCOC(=O)c1sc(NC(=O)CSc2nnnn2-c2ccccc2)nc1C	i	i	i	85	i	i
Cc1cccc2c(-c3ccccc3)cc(=O)[nH]c12	i	i	i	i	i	i
CCCCn1c(SCc2nc3ccccc3s2)nc2ccccc2c1=O	i	i	i	i	i	i
CN(C)C(=O)Nc1ccccc1	i	i	nt	i	i	i
O=C(Cn1nnc(-c2ccccc2)n1)OCc1ccccc1	i	i	i	76.1	i	i
Cc1cc2cc(C(c3nnnn3Cc3ccco3)N3CCc4ccccc43)c(=O)[nH]c2cc1C (stereo not drawn)	i	i	i	86	i	i
COc1ccc(OCCCC(=O)Nc2cccc(SC)c2)cc1	i	i	i	i	i	i
O=C(CS(=O)(=O)c1c[nH]c2ccccc12)Nc1ccc(F)cc1	nt	i	nt	nt	i	13
Cc1cc(C)cc(OCc2ccc(C(=O)NC3CCOC3=O)o2)c1 (stereo not drawn)	i	i	i	i	i	i
O=[N+]([O-])c1ccc(N2CCN(S(=O)(=O)Cc3ccccc3)CC2)cc1N1CCOCC1	i	i	i	i	i	i
CC(C)C[C@H](NC(=O)OC(C)(C)C)C(=O)N1CCC(C(=O)O)CC1	i	i	i	i	i	i
N/C(=N\OC(=O)/C=C/c1ccccc1Cl)c1cccnc1	i	i	nt	i	i	i
COC(=O)Cn1nc(-c2ccc(C)cc2)c2ccccc2c1=O	i	i	64	i	i	i
CCC(=O)N(C)/C=C1\Sc2ccccc2C1=O	nt	i	i	nt	i	i
COc1ccc(-c2ccc3c(N)c(C(=O)c4cccc(OC)c4)sc3n2)cc1	i	i	i	i	i	17
Cc1ccc(S(=O)(=O)N2CCN(C(=O)COC(=O)CCOc3cc(C)ccc3C)CC2)cc1	nt	i	nt	nt	i	i
SMILES	EBV gp42 inh	TbMetRS inhib	WT yeast gro inh	CHOP inh	MPTP block	NR3A LBD binder
CC(Cn1cnc2ccccc21)C(=O)O (stereo not drawn)	i	i	i	i	i	i
COC(=O)CN(C#N)c1nc(C)cc(C)n1	i	i	i	i	i	i
c1ccc(Nc2nnc(SCc3cccc4ccccc34)s2)cc1	i	i	i	i	i	10.7
Cc1cccc(-c2cc3nc4c(c(N5CCC6(CC5)OCCO6)n3n2)CCCC4)c1	nt	i	nt	nt	i	15.3
c1ccc2nc(-c3nc4ccccc4o3)ccc2c1	i	i	i	71.0	i	i
CN(C)CC1CCCCC1OC(=O)c1ccc(Br)cc1 (stereo not drawn)	i	i	i	i	i	i
Cc1ccc(NC(=O)Cc2nnc(SCC(=O)NC3CCCC3)n2C)cc1	nt	i	nt	nt	i	i
O=C(/C=C/c1ccc2c(c1)OCO2)Nc1nc2ccccc2s1	i	i	i	i	i	14
O=C(CNC(=O)c1ccccc1F)NNC(=O)c1ccccc1O	nt	i	nt	nt	i	i
CC(=O)N(C)c1ccc(NCc2cc(=O)oc3cc(C)c(O)cc23)cc1	nt	i	nt	nt	i	i
COc1ccc(NC(C)=O)c([N+](=O)[O-])c1[N+](=O)[O-]	nt	i	nt	nt	i	14
Nc1nonc1-n1nnc(C(=O)N/N=C/c2cccc(Cl)c2)c1-c1cccs1	nt	i	nt	nt	i	27
CC(=O)NC(CC(C)C)C(=O)NC(Cc1ccccc1)C(=O)CCl (stereo not drawn)	nt	i	nt	nt	i	17
Cc1ccc(SCc2cn3c(C)csc3n2)cc1	i	i	74	i	i	i
CCCCN(CC)c1nc(-c2ccncc2)nc2ccccc12	i	i	i	80	i	i
Cc1ccc(S(=O)(=O)NNC(=O)c2cccs2)c(C)c1	i	i	i	i	i	i
CS(=O)(=O)N(CC(=O)NC1CCCC1)c1ccc2c(c1)OCCO2	i	i	i	i	i	i
O=C(NCCN1C(=O)S/C(=C/c2ccccc2)C1=O)C1CC(=O)N(Cc2ccccc2)C1 (stereo not drawn)	nt	i	nt	nt	i	i
Cc1ccc(-c2ccc(S(=O)(=O)NCc3ccco3)cc2)cc1	i	i	i	75.0	i	i
Cc1ccc(-n2ncc3c(NCCCOC(C)C)ncnc32)c(C)c1	i	i	i	i	i	i
COc1cc(NC(=O)c2cc3ccccc3cc2O)c(OC)cc1Cl	i	i	nt	83	i	33
O=C(NCc1ccc(F)cc1)C1CCC(CNS(=O)(=O)c2ccccc2)CC1 (stereo not drawn)	nt	i	nt	nt	i	i
O=C(CC(NC(=O)C(F)(F)F)c1ccccc1)Nc1nnc(CCc2ccccc2)s1 (stereo not drawn)	i	i	i	94	i	i
COc1cc(C2c3c(-c4cc(Cl)c(C)cc4O)n[nH]c3C(=O)N2Cc2cccnc2)ccc1O (stereo not drawn)	i	i	i	i	i	i
COc1ccc(OC)c(/C=N/NC(=O)c2cc3c(OC)cccc3[nH]2)c1	i	i	nt	i	i	i
